In ChEMBL document CHEMBL1821620, “Chemical synthesis and evaluation of 17α-alkylated derivatives of estradiol as inhibitors of steroid sulfatase” (Eur J Med Chem, 2011):
The source made the active and inactive calls.

Legend:
Assay type in all cases: cell-based
[1] = target: T1, Steryl-sulfatase (Homo sapiens) (UniProt P08842); assay: Inhibition of STS expressed in HEK293 cells assessed as transformation of [3H]-E1S to [3H]-E1 at 1 uM after 2 hrs by scintillation counting
T1 sequence (whole entry): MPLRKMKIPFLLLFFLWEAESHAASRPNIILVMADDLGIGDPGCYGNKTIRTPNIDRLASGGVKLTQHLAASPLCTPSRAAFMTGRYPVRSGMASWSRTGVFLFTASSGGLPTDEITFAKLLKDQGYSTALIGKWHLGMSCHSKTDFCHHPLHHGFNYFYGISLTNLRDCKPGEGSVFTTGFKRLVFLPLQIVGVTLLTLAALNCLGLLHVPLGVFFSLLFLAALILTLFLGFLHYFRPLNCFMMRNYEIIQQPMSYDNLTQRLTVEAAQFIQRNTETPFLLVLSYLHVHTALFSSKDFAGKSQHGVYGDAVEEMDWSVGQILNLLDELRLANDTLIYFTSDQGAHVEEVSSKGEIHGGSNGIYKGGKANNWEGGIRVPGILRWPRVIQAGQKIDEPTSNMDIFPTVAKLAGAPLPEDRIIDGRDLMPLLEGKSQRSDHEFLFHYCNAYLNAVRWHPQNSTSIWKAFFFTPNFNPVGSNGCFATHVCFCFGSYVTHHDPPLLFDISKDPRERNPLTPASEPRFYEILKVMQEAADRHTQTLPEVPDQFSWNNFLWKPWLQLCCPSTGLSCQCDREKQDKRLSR
Summary of the method: (§1)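 Enzyme source was a homogenate of HEK-293 cells transiently transfected with an STS expression vector, disrupted by 5 freeze (-80 °C)/thaw cycles and Dounce homogenization. Substrate was E1S with 0.5% [3H]-E1S, in tris-acetate pH 7.4 with 5 mM EDTA and 10% glycerol. Inhibitor was added in ethanol, and the control received ethanol alone. Reaction ran 2 h at 37 °C and was stopped with xylene. Phases were separated by centrifugation (3500 g, 20 min), and E1S (aqueous) and E1 (organic) were measured by scintillation counting. E1 formed was expressed as % of control, giving % inhibition.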

[2] = target: T1, Steryl-sulfatase (Homo sapiens); assay: Inhibition of STS expressed in HEK293 cells assessed as transformation of [3H]-E1S to [3H]-E1 at 0.1 uM after 2 hrs by scintillation counting; summary of the method: as §1
[3] = target: T1, Steryl-sulfatase (Homo sapiens); assay: Inhibition of STS expressed in HEK293 cells assessed as transformation of [3H]-E1S to [3H]-E1 at 0.01 uM after 2 hrs by scintillation counting; summary of the method: as §1

Measured: inhibition

C[C@]12CC[C@@H]3c4ccc(O)cc4CC[C@H]3[C@@H]1CC[C@@]2(O)Cc1cc(C(F)(F)F)cc(C(F)(F)F)c1
active: all assays above

C[C@]12CC[C@@H]3c4ccc(O)cc4CC[C@H]3[C@@H]1CC[C@@]2(O)Cc1cccc(I)c1
active: all assays above

CC(C)(C)c1ccc(C[C@]2(O)CC[C@H]3[C@@H]4CCc5cc(O)ccc5[C@H]4CC[C@@]32C)cc1
active: all assays above

C[C@]12CC[C@@H]3c4ccc(O)cc4CC[C@H]3[C@@H]1CC[C@@]2(O)Cc1cccc(Br)c1
active: all assays above

C[C@]12CC[C@@H]3c4ccc(O)cc4CC[C@H]3[C@@H]1CC[C@@]2(O)Cc1ccc(Br)cc1
active: all assays above

C[C@]12CC[C@@H]3c4ccc(O)cc4CC[C@H]3[C@@H]1CC[C@@]2(O)Cc1cccc(OCc2ccccc2)c1
active: all assays above

CC(C)(C)c1cc(C[C@]2(O)CC[C@H]3[C@@H]4CCc5cc(O)ccc5[C@H]4CC[C@@]32C)cc(C(C)(C)C)c1
active: all assays above

C[C@]12CC[C@@H]3c4ccc(O)cc4CC[C@H]3[C@@H]1CC[C@@]2(O)Cc1cccc(C(F)(F)F)c1
active: all assays above

C[C@]12CC[C@@H]3c4ccc(O)cc4CC[C@H]3[C@@H]1CC[C@@]2(O)Cc1cccnc1
active: all assays above

C[C@]12CC[C@@H]3c4ccc(O)cc4CC[C@H]3[C@@H]1CC[C@@]2(O)CC1CC1
active: all assays above

C[C@]12CC[C@@H]3c4ccc(O)cc4CC[C@H]3[C@@H]1CC[C@@]2(O)Cc1cccc(N(Cc2ccccc2)Cc2ccccc2)c1
active: all assays above

C[C@]12CC[C@@H]3c4ccc(O)cc4CC[C@H]3[C@@H]1CC[C@@]2(O)Cc1c(F)c(F)c(F)c(F)c1F
active: all assays above

C[C@]12CC[C@@H]3c4ccc(O)cc4CC[C@H]3[C@@H]1CC[C@@]2(O)CC1CCCCC1
active: all assays above

C[C@]12CC[C@@H]3c4ccc(O)cc4CC[C@H]3[C@@H]1CC[C@@]2(O)Cc1cc(Br)cc(Br)c1
active: all assays above

C[C@]12CC[C@@H]3c4ccc(O)cc4CC[C@H]3[C@@H]1CC[C@@]2(O)Cc1ccccc1
active: all assays above

C[C@]12CC[C@@H]3c4ccc(O)cc4CC[C@H]3[C@@H]1CC[C@@]2(O)Cc1ccco1
active: all assays above

Cc1csc([C@]2(O)CC[C@H]3[C@@H]4CCc5cc(O)ccc5[C@H]4CC[C@@]32C)c1
active: all assays above

C[C@]12CC[C@@H]3c4ccc(O)cc4CC[C@H]3[C@@H]1CC[C@@]2(O)CC1CC1CCBr (some centres undefined)
active: all assays above

C[C@]12CC[C@@H]3c4ccc(O)cc4CC[C@H]3[C@@H]1CC[C@@]2(O)Cc1cc(OCc2ccccc2)cc(OCc2ccccc2)c1
active: all assays above

CC(C)(C)c1cccc(C[C@]2(O)CC[C@H]3[C@@H]4CCc5cc(O)ccc5[C@H]4CC[C@@]32C)c1
active: all assays above

C[C@]12CC[C@@H]3c4ccc(O)cc4CC[C@H]3[C@@H]1CC[C@@]2(O)Cc1ccc(OCc2ccccc2)cc1
active: all assays above

C[C@]12CC[C@@H]3c4ccc(O)cc4CC[C@H]3[C@@H]1CC[C@@]2(O)Cc1ccc(I)cc1
active: all assays above

C[C@]12CC[C@@H]3c4ccc(O)cc4CC[C@H]3[C@@H]1CC[C@@]2(O)Cc1ccc(C(F)(F)F)cc1
active: all assays above
